Experimental data collected from several papers.
Lines come from different studies, so protocols differ.
PTPN1: Tyrosine-protein phosphatase non-receptor type 1 (PTPN1, Homo sapiens, UniProt P18031)
Acetylcholinesterase: Acetylcholinesterase (Bos taurus, UniProt P23795)
MAOA: Amine oxidase [flavin-containing] A (MAOA, Homo sapiens, UniProt P21397)
Integrin alpha-V/beta-3: Integrin alpha-V/beta-3 (Homo sapiens, UniProt P05106+P06756)
LDHA: L-lactate dehydrogenase A chain (LDHA, Homo sapiens, UniProt P00338)

| SMILES | target | assay | setting | IC50 |
| --- | --- | --- | --- | --- |
| CC(C)(C)OC(=O)N1CCN(C(=O)C(=O)CC(=O)c2cccc(OCc3ccccc3)c2)CC1 | PTPN1 | enzyme activity, inhibitor, absorbance | pH 7 | 39.5 µM |
| CCC(CC)CSc1ccccc1OC(=O)NC | Acetylcholinesterase | enzyme activity, inhibitor, Ellman | – | 5.07 µM |
| COc1ccc(/C=C/C(=O)N2CCN(Cc3ccccc3)CC2)cc1OC | MAOA | enzyme activity, inhibitor, fluorescence | – | 63.2 µM |
| Nc1c(S(=O)(=O)O)cc(Nc2ccc(Nc3nc(Cl)nc(Nc4cccc(S(=O)(=O)O)c4)n3)c(S(=O)(=O)O)c2)c2c1C(=O)c1ccccc1C2=O | P2X purinoceptor 4 (P2RX4, Homo sapiens, UniProt Q99571) | calcium signal, antagonist | – | 3.49 µM |
| NC(Cc1ccc(C(=O)[P-](F)(F)(F)(F)F)cc1)C(=O)O (centres unmarked) | PTPN1 | enzyme activity, inhibitor | – | 104 µM |
| CN(C)CCCN1c2ccccc2Sc2ccccc21 | Histamine H2 receptor (HRH2, Homo sapiens, UniProt P25021) | ligand displacement, radioligand | – | 0.11 µM |
| COc1cc(Nc2ncc(F)c(Nc3ccc4c(n3)NC(=O)C(C)(C)O4)n2)cc(OC)c1OC | Cathepsin S (CTSS, Homo sapiens, UniProt P25774) | enzyme activity, inhibitor | – | 12.6 µM |
| CC[C@H](C)[C@@H]([C@@H](CC(=O)N1CCC[C@H]1[C@H](OC)[C@@H](C)C(=O)N[C@H](C)[C@@H](O)c1ccccc1)OC)N(C)C(=O)[C@@H](NC(=O)[C@H](C(C)C)N(C)C(=O)CCc1cn(CCOCCOCCOCCOCC(=O)NCc2ccc(CN3C(=O)[C@H]4CC(=O)N[C@H](C(=O)O)CC(=O)NCC(=O)N[C@@H](CCCNC(=N)N)C(=O)NC[C@H]3C(=O)N4)cc2)nn1)C(C)C | Integrin alpha-V/beta-3 | ligand displacement | – | 0.0145 µM |
| NC(=O)c1cccc(-c2cc(OC(=O)NC3CCCCC3)ccc2O)c1 | Monoglyceride lipase (Rattus norvegicus, UniProt Q8R431) | enzyme activity, inhibitor | – | > 100 µM |
| CNC1CC(c2ccc(Cl)c(Cl)c2)c2ccccc21 (centres unmarked) | Glutathione reductase, mitochondrial (GSR, Homo sapiens, UniProt P00390) | enzyme activity, inhibitor, absorbance | – | > 100 µM |
| CCCc1c(C2CCCCN2CCN2CCOCC2)[nH]c2cc(OC(F)(F)F)ccc12 (centres unmarked) | Plasma membrane ATPase 1 (PMA1, Saccharomyces cerevisiae, UniProt P05030) | ATPase activity, inhibitor | – | 26.9 µM |
| CC[n+]1c(-c2ccccc2)c2cc(N)ccc2c2ccc(N)cc21 | Acetylcholinesterase | enzyme activity, inhibitor, Ellman | – | 32.3 µM |
| COc1ccc(N2CCN(C(c3cccs3)C(C)NC(=O)C(=O)NCc3ccco3)CC2)cc1 (centres unmarked) | PTPN1 | enzyme activity, inhibitor, absorbance | pH 7 | 14.4 µM |
| COc1c(O[C@@H]2O[C@H](CO)[C@@H](O)[C@H](O)[C@H]2O[C@@H]2O[C@H](CO)[C@@H](O)[C@H](O)[C@H]2O)cc2oc(-c3ccc(O)cc3)cc(=O)c2c1O | LDHA | enzyme activity, inhibitor | pH 7.4 | > 500 µM |
| CC[C@H](C)[C@@H]([C@@H](CC(=O)N1CCC[C@H]1[C@H](OC)[C@@H](C)C(=O)N[C@@H](Cc1ccccc1)C(=O)O)OC)N(C)C(=O)[C@@H](NC(=O)[C@H](C(C)C)N(C)C(=O)OCc1ccc(NC(=O)[C@H](C)NC(=O)[C@@H](NC(=O)CCc2cn(CCOCCOCCOCCOCC(=O)NCc3ccc(CN4C(=O)[C@H]5CC(=O)N[C@H](C(=O)O)CC(=O)NCC(=O)N[C@@H](CCCNC(=N)N)C(=O)NC[C@H]4C(=O)N5)cc3)nn2)C(C)C)cc1)C(C)C | Integrin alpha-V/beta-3 | ligand displacement | – | 0.0439 µM |
| CNC(=O)Oc1cccc2c1OC(C)(C)C2 | Acetylcholinesterase | enzyme activity, inhibitor, Ellman | – | 0.073 µM |
| C#CCNc1nc(NCCCCC2CCN(Cc3ccccc3)CC2)c(C#N)cc1C#N | MAOA | enzyme activity, inhibitor, fluorescence | – | 53.3 µM |
| O=c1cc(-c2ccc(O)c(O)c2)oc2cc(O[C@@H]3O[C@H](CO)[C@@H](O)[C@H](O)[C@H]3O[C@@H]3O[C@H](CO)[C@@H](O)[C@H](O)[C@H]3O)cc(O)c12 | LDHA | enzyme activity, inhibitor | pH 7.4 | 163 µM |
| O=C1C[C@H](c2ccc(O)cc2)Oc2cc(O)ccc21 | MAOA | enzyme activity, inhibitor | – | 9.97 µM |
| COc1cc2c3cc1Oc1cc(ccc1O)C[C@@H]1c4c(cc(OC)c(O)c4Oc4ccc(cc4)C[C@@H]3N(C)CC2)CC[N+]1(C)C | Acetylcholinesterase | enzyme activity, inhibitor, Ellman | – | 54.4 µM |
